Test results: ChEMBL document CHEMBL1154414, “In vitro and in vivo activities of T-705 against arenavirus and bunyavirus infections” (Antimicrob Agents Chemother, 2007)

Columns and labels:
Punta Toro virus [1] = assay: Antiviral activity against 5000 PFU Punta Toro virus Adames infected C57BL/6 mouse assessed as survival at 10 mg/kg, po twice daily for 5 days administered 24 hrs post viral challenge; type: functional
Summary of the method: (§1)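 PTV was inoculated subcutaneously into mice in groups of 15 (25–30 placebo). Dosing was by oral gavage twice daily for 5–7 days, with T-705 suspended in 0.4% CMC and ribavirin in saline. Remaining animals were observed 21–28 days for survival and day of death. Test doses had first been checked for tolerance in uninfected animals.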

Punta Toro virus [2] = assay: Antiviral activity against Punta Toro virus Adames infected Syrian golden hamster assessed as survival at 60 mg/kg, po twice daily for 6 days administered 4 hrs before viral challenge; type: functional
Punta Toro virus [3] = assay: Antiviral activity against Punta Toro virus Adames assessed as reduction of 1 log10 unit viral titer yields after 3 to 5 days; type: functional
Rift Valley fever virus = assay: Antiviral activity against Rift Valley fever virus MP-12 assessed as reduction of 1 log10 unit viral titer yields after 3 to 5 days; type: functional
[4] = system: Sandfly fever Naples virus; assay: Antiviral activity against Sandfly fever Naples virus assessed as reduction of 1 log10 unit viral titer yields after 3 to 5 days; type: functional
Punta Toro virus [5] = assay: Antiviral activity against 500 PFU Punta Toro virus Adames infected C57BL/6 mouse assessed as mean viral titer per 0.1 g of liver at 200 mg/kg, po twice daily administered 4 hrs before viral challenge measured on day 4 of viral infection; type: functional
Summary of the method: (§2)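 Mice were infected subcutaneously with PTV and dosed by oral gavage twice daily; 5 per group (10 placebo) were killed on day 3 or 4. Liver homogenate or serum was serially diluted onto triplicate LLC-MK2 monolayers, and CPE was read 6–8 days later. 50% endpoints gave log10 CCID50 per 0.1 g liver or 0.1 ml serum. Detection range was 2.8–9.5; undetectable samples were assigned <2.8.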

Punta Toro virus [6] = assay: Antiviral activity against 500 PFU Punta Toro virus Adames infected C57BL/6 mouse assessed as animals with detectable virus level in liver at 25 mg/kg, po twice daily administered 4 hrs before viral challenge measured on day 4 of viral infection; type: functional
Summary of the method: (§3)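 T-705 was suspended in 0.4% carboxymethylcellulose and given by oral gavage twice daily. Mice were infected subcutaneously with PTV. Five mice per group (10 placebo) were sacrificed on day 3 or 4. Liver homogenate or serum was serially diluted onto triplicate LLC-MK2 monolayers, and CPE was read at 6–8 days. The detection limit was 2.8 log10 CCID50 per 0.1 g liver or 0.1 ml serum.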

Punta Toro virus [7] = assay: Antiviral activity against 500 PFU Punta Toro virus Adames infected C57BL/6 mouse assessed as animals with detectable virus level in liver at 75 mg/kg, po twice daily administered 4 hrs before viral challenge measured on day 4 of viral infection; type: functional; summary of the method: as §3
Punta Toro virus [8] = assay: Antiviral activity against 500 PFU Punta Toro virus Adames infected C57BL/6 mouse assessed as mean viral titer per 0.1 mL of serum at 200 mg/kg, po twice daily administered 4 hrs before viral challenge measured on day 4 of viral infection; type: functional; summary of the method: as §2
Punta Toro virus [9] = assay: Antiviral activity against 500 PFU Punta Toro virus Adames infected C57BL/6 mouse assessed as mean viral titer per 0.1 mL of serum at 100 mg/kg, po twice daily administered 4 hrs before viral challenge measured on day 4 of viral infection; type: functional; summary of the method: as §2
Enterovirus C = assay: Antiviral activity against Poliovirus; type: functional, organism-based
Punta Toro virus [10] = assay: Antiviral activity against Punta Toro virus Adames infected Syrian golden hamster assessed as mean viral titer per 0.1 mL of serum at 15 mg/kg, po twice daily administered 4 hrs before viral challenge measured on day 4 of viral infection; type: functional
Punta Toro virus [11] = assay: Antiviral activity against Punta Toro virus Adames infected Syrian golden hamster assessed as animals with detectable virus level in serum at 60 mg/kg, po twice daily administered 4 hrs before viral challenge measured on day 4 of viral infection; type: functional
Pichinde virus [12] = assay: Antiviral activity against Pichinde virus An 4763 infected Syrian golden hamster assessed as mean viral titer per 0.1 g of liver at 30 mg/kg, po twice daily for 7 days administered 4 hrs before viral-challenge measured on day 7 of viral infection; type: functional
Pichinde virus [13] = assay: Antiviral activity against Pichinde virus An 4763 infected Syrian golden hamster assessed as mean viral titer per 0.1 g of liver at 15 mg/kg, po twice daily for 7 days administered 4 hrs before viral-challenge measured on day 7 of viral infection; type: functional
Pichinde virus [14] = assay: Antiviral activity against Pichinde virus An 4763 infected Syrian golden hamster assessed as mean viral titer per 0.1 mL of serum at 30 mg/kg, po twice daily for 7 days administered 4 hrs before viral-challenge measured on day 7 of viral infection; type: functional
Punta Toro virus [15] = assay: Antiviral activity against 500 PFU Punta Toro virus Adames infected C57BL/6 mouse assessed as animals with detectable virus level in serum at 200 mg/kg, po twice daily administered 4 hrs before viral challenge measured on day 4 of viral infection; type: functional; summary of the method: as §3
Punta Toro virus [16] = assay: Antiviral activity against 500 PFU Punta Toro virus Adames infected C57BL/6 mouse assessed as animals with detectable virus level in serum at 50 mg/kg, po twice daily administered 4 hrs before viral challenge measured on day 4 of viral infection; type: functional; summary of the method: as §3
Punta Toro virus [17] = assay: Antiviral activity against 500 PFU Punta Toro virus Adames infected C57BL/6 mouse assessed as animals with detectable virus level in serum at 25 mg/kg, po twice daily administered 4 hrs before viral challenge measured on day 4 of viral infection; type: functional; summary of the method: as §3
Punta Toro virus [18] = assay: Antiviral activity against 500 PFU Punta Toro virus Adames infected C57BL/6 mouse assessed as mean serum ALT levels at 50 mg/kg, po twice daily administered 4 hrs before viral challenge measured on day 4 of viral infection; type: functional
Summary of the method: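 C57BL/6 mice received subcutaneous PTV, then oral gavage twice daily for 5–7 days. T-705 was given in 0.4% CMC and ribavirin in saline. Five mice per group (10 placebo) were killed on day 3 or 4, and serum was collected. ALT activity was measured by kinetic assay. Three sham-infected mice set baselines.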

Punta Toro virus [19] = assay: Antiviral activity against 5000 PFU Punta Toro virus Adames infected C57BL/6 mouse assessed as survival at 30 mg/kg, po twice daily for 5 days 24 hrs post viral challenge; type: functional; summary of the method: as §1
Punta Toro virus [20] = assay: Antiviral activity against 500 PFU Punta Toro virus Adames infected C57BL/6 mouse assessed as mean viral titer per 0.1 g of liver at 5 mg/kg, po twice daily administered 4 hrs before viral challenge measured on day 3 of viral infection; type: functional; summary of the method: as §2
Punta Toro virus [21] = assay: Antiviral activity against 500 PFU Punta Toro virus Adames infected C57BL/6 mouse assessed as mean viral titer per 0.1 mL of serum at 30 mg/kg, po twice daily administered 4 hrs before viral challenge measured on day 3 of viral infection; type: functional; summary of the method: as §2
Punta Toro virus [22] = assay: Antiviral activity against 500 PFU Punta Toro virus Adames infected C57BL/6 mouse assessed as protection against viral infection at 75 mg/kg, po twice daily for 5 to 7 days; type: functional; summary of the method: as §1

Work on NC(=O)c1nc(F)cnc1O [FAVIPIRAVIR] yielded a survival at 10 mg/kg (Punta Toro virus [1]) of 40%, a survival at 60 mg/kg (Punta Toro virus [2]) of 90% and an EC90 (Punta Toro virus [3]) of 20 µM. For the same compound, the EC90 (Rift Valley fever virus) was 6 µM, the EC90 [4] was 3 µM and the log10CCID50 (Punta Toro virus [5]) was less than 2.8. The Activity (Punta Toro virus [6]) was 0%, the Activity (Punta Toro virus [7]) was 0% and the log10CCID50 (Punta Toro virus [8]) was less than 2.8. For the same compound, the log10CCID50 (Punta Toro virus [9]) was less than 2.8, the EC50 (Enterovirus C) was 31 µM and the log10CCID50 (Punta Toro virus [10]) was less than 4.1. The Activity (Punta Toro virus [11]) was 20%, the log10CCID50 (Pichinde virus [12]) was 6.4 and the log10CCID50 (Pichinde virus [13]) was 7.7. It also gave a log10CCID50 (Pichinde virus [14]) of less than 5.2, an Activity (Punta Toro virus [15]) of 0% and an Activity (Punta Toro virus [16]) of 10%. For the same compound, the Activity (Punta Toro virus [17]) was 20%, the Activity (Punta Toro virus [18]) was 41 IU/L and the Activity (Punta Toro virus [19]) was 90%. For the same compound, the log10CCID50 (Punta Toro virus [20]) was less than 2.8 and the log10CCID50 (Punta Toro virus [21]) was less than 5.2.
With NC(=O)c1ncn([C@@H]2O[C@H](CO)[C@@H](O)[C@H]2O)n1 [RIBAVIRIN] the Activity (Punta Toro virus [22]) was 100%.
